Screens deposited in PubChem by several laboratories.
Rows were chosen to be rich in hits. Some 6.6% of all compounds tested hit in one or more screens of this group.
M1 antag: blocks the rat M1 muscarinic receptor response to acetylcholine | CHO-M1 cells, Fluo-4 calcium, ACh EC80 antagonist mode; active compounds read low | B-score at 10 µM | actives 3.4% (n = 64,000);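 active means calcium fluorescence response, raw or row-and-column corrected B-score, differing from the plate sample mean either way at a set confidence level, mostly lower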
Target sequence (P08482 whole entry, looked up): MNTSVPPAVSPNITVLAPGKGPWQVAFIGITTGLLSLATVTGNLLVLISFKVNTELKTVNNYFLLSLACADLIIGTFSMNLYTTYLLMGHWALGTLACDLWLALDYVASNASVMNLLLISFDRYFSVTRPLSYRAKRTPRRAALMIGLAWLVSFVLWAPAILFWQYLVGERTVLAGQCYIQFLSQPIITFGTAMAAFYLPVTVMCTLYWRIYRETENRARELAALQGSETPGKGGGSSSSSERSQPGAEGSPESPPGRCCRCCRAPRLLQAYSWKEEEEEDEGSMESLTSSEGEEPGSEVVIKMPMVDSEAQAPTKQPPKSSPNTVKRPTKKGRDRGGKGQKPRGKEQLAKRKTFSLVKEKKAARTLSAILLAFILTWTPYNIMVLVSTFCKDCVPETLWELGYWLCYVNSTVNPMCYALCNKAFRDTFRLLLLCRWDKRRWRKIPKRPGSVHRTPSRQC
Her2 expr inh: lowers expression of human Her2 kinase; actives 0.69% (n = 65,000); SKBR-3 HER2 protein level, AlphaScreen, 18-24 h; active compounds read low; HER2 level % of control, % at 10 µM; AID 645;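 active means HER2 level under 5% of the carrier-only control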;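 further: 100% = DMSO carrier and 0% = 500 nM PU-H71 HSP90 inhibitor; lower value means stronger loss of Her2 protein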
HEK293 NFkB inh: inhibitors of the PMA/ionomycin-induced NF-kB reporter in HEK293 cells; actives 0.21% (n = 62,000); inhibition, % at 3 µM; HEK-293 NF-kB luciferase reporter, luminescence; AID 465;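 active means inhibition above the mean of all tested compounds plus 3 SD, cut at about 40% in these data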;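 further: 0% = stimulated DMSO wells and 100% = 10 µM reference inhibitor 5653914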
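Material: HEK-293 cells with stable firefly luciferase reporter driven by four HIV NF-kB elements / Also added: PMA plus ionomycin mix as NF-kB-activating stimulus / Compound dosing: 3 µM once, 0.30% DMSO / Times: 1 h pretreatment, 16 h stimulation, 37 °C / Signal: luminescence / Evaluation: per-plate % inhibition versus controls / Benchmarks: DMSO and 10 µM reference inhibitor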
M1 ag: agonists of M1 muscarinic receptor; actives 3% (n = 64,000); AID 626; CHO-M1 cells, Fluo-4 calcium fluorescence, agonist mode; active compounds read high; B-score at 10 µM;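 active means fluorescence rise, raw or as B-score row- and column-corrected plate score, outside the 99.7% band of its plate's samples, either direction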
JNK3 inh: inhibitors of human JNK3 kinase. actives 0.61% (n = 60,000). purified JNK3 kinase activity, HTS. inhibition, % at 8 µM. P53779. AID 746; in the data active means inhibition above about 17%;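 further: 0% = DMSO and 100% = reference inhibitor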
BAP1 block: human BAP1 deubiquitinase inhibition; Q92560; recombinant BAP1, Ub-AMC hydrolysis fluorescence kinetic; active compounds read low; calls only at 20 µM; actives 0.48% (n = 72,000); AID 436;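 active means activity remaining at or below 50% of control, provided the compound also passes the data quality filters; inactive means the rest, including low values that fail the filters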;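 further: 100% = DMSO wells rate and 0% = substrate alone blank rate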
M1 antag conf: M1 muscarinic receptor (rat) antagonism, confirmed | actives 43% (n = 1,700) | calcium response (max-min fluorescence) at 10 µM | CHO-M1 cells, Fluo-4 calcium, ACh EC80 antagonism; active compounds read low | shares compounds with M1 antag;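 active means calcium response below the same-plate mean of wells given acetylcholine alone at its 80%-effect dose, minus 3 SD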;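 further: raw fluorescence intensity difference in arbitrary instrument units and not normalized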
mGluR4 antag: selectivity test for M1 antagonists: human mGluR4 receptor. shares compounds with M1 antag. CHO-mGluR4 calcium flux, Fluo-4 fluorescence, glutamate EC80; active compounds read low. fluorescence response (max-min) at 10 µM. actives 0.9% (n = 1,700). AID 678;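 active means fluorescence response below the plate's average for near-maximal glutamate wells, less 3 SD of those wells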;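 further: raw unnormalized fluorescence span taken in the window right after glutamate addition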
The depositor's hits bear a star; i = inactive; / = not tested or not shown.

SMILES	M1 antag	Her2 expr inh	HEK293 NFkB inh	M1 ag	JNK3 inh	BAP1 block	M1 antag conf	mGluR4 antag
O=C(CCn1c(=S)[nH]c2cc3c(cc2c1=O)OCO3)N1CCN(c2ccccn2)CC1	-0.58	89	10	0.59	/	i	/	/
O=C(CCN1CCc2ccccc21)c1ccc2c(c1)OCCO2	0.15	94	/	-0.94	-2	i	/	/
Cc1oc(-c2ccc(Cl)cc2)nc1CN1CCC(C(=O)N2CCN(c3ccccn3)CC2)CC1	-3.2*	115	11	0.48	-5	i	385	236
c1ccc2c(c1)nc1sccn12	-2.5*	65	1	0.91	6	i	674	254
CCC(Sc1nc2c(cnn2-c2ccccc2)c(=O)[nH]1)C(=O)OC (configuration not stated)	-2.4*	82	11	-0.23	1	i	546	249
CCCc1cc(Nc2c(C)n(C)n(-c3ccccc3)c2=O)n2c(nc3ccccc32)c1C#N	-2.4*	137	/	0.29	-13	i	482	237
Cc1csc(NC(=O)CSc2ncnc3c2cnn3-c2ccccc2Cl)n1	-2.7*	48	-5	3.9	12	i	501	184
O=C(Nc1ccccc1O)c1cc(S(=O)(=O)N2CCOCC2)c(Cl)cc1Cl	0.22	82	0	0.62	-6	i	/	/
COc1ccc(CCNc2cc(N3CCN(C(=O)c4cccc(F)c4)CC3)ccc2[N+](=O)[O-])cc1OC	/	/	/	/	/	i	/	/
CCOc1ccc2nc(NCCNC(=O)Nc3ccccc3)c(C#N)cc2c1	0.014	51	2	2.6	-2	i	/	/
C=C(C)C1Cc2n[nH]c(C)c2C1 (configuration not stated)	/	/	/	/	/	i	/	/
COc1ccc(CNC(=O)CN(c2cccc([N+](=O)[O-])c2)S(=O)(=O)c2ccccc2)cc1	/	/	/	/	/	i	/	/
CCn1c2ccccc2c2cc(C3C(C(=O)OCCOC)=C(C)NC4=C3C(=O)CCC4)ccc21 (configuration not stated)	/	/	/	/	/	i	/	/
CCCCOc1ccc(C(=O)OC2CC(C)N(C)CC2C)cc1 (configuration not stated)	-13*	106	/	-0.025	-3	i	44*	241
CS(=O)(=O)N(CC(=O)N1CCC(C(N)=O)CC1)c1ccc(Oc2ccccc2)cc1	-1.6*	142	12	0.18	-3	i	550	195
CCOC(=O)c1c(NC(=O)C(C)(C)C)sc(C(C)=O)c1C	/	/	/	/	/	i	/	/
Cc1sc(NC(=O)c2ccccc2)c(C#N)c1C	/	/	/	/	/	i	/	/
CC(C)(C)N=C1NC(=NC(C)(C)C)c2ccccc21	-6.2*	66	-17	-0.31	0	i	417	233
CC(=O)c1c(N2CCCCC2)nc2ccc(Br)cc2c1-c1ccccc1	/	/	/	/	/	i	/	/
C=CCNc1nc(N2CCCC2)nc2ccccc12	-3.4*	104	25	-0.83	-4	i	581	265
CCCCc1c(C)nn(-c2nnc3c4ccccc4n(CC)c3n2)c1C	-2.7*	69	7	-0.33	-5	i	591	186
CCCCCNC(=O)C(C#N)c1nc2ccccc2nc1N1CC(C)OC(C)C1 (configuration not stated)	1.6	151	/	2.3	3	i	/	/
Cc1cc(C)[n+]2c(n1)SC(C)C2 (configuration not stated)	/	/	/	/	/	i	/	/
Cc1nc(SCC(=O)Nc2ccc3c(c2)OCCO3)c2oc3ccccc3c2n1	1.1	/	9	-1.8	/	/	/	/
O=C(CCNS(=O)(=O)c1cccc2nonc12)N1CCN(c2cccc(Cl)c2)CC1	-3.1*	56	13	0.19	/	i	253*	251
SMILES	M1 antag	Her2 expr inh	HEK293 NFkB inh	M1 ag	JNK3 inh	BAP1 block	M1 antag conf	mGluR4 antag
CCN(CCCNC(=O)c1c(C)cc(=O)oc1C)c1cccc(C)c1	-2.9*	113	25	-0.2	/	i	522*	266
O=C(Oc1c(C(=O)c2ccccc2)sc2ccccc12)c1ccccc1	/	/	/	/	/	i	/	/
Cn1c(=O)n(Cc2ccccc2)c2ccccc21	0.59	/	24	-0.36	-3	i	/	/
CCOC(=O)Cc1csc(NC(=O)CCc2ccc(S(=O)(=O)N3CCOCC3)cc2)n1	-3.1*	86	16	0.66	-1	i	571	216
COc1ccc(CCNC(=O)COc2ccc(S(=O)(=O)N3CCOCC3)cc2)cc1	0.27	107	2	0.3	-1	i	/	/
c1cc2c(cc1Cn1cnnn1)OCO2	0.27	95	1	-0.023	-2	i	/	/
CCOCCCn1c(=N)c(C(=O)NCc2ccc3c(c2)OCO3)cc2c(=O)n3ccccc3nc21	-2.7*	87	26	-0.15	-1	i	438	226
O=C(Nc1cccc2ccccc12)c1ccccc1F	/	/	/	/	/	i	/	/
CCCCOC(=O)c1ccc(OC(=O)c2cccnc2)cc1	-5.1*	96	14	-0.09	1	i	620	266
CC(=O)Nc1c2c(nn1-c1ccc(C)cc1C)CSC2	-1.9*	79	-2	-0.31	0	i	641	259
O=C(c1ccccc1)N1CC(COc2ccccc2)OC(c2cccnc2)O1 (configuration not stated)	-4.3*	82	-2	-1.2	3	i	677	246
O=C(NCC1CCCO1)c1c(O)c2c([nH]c1=O)CCCC2 (configuration not stated)	-3.6*	94	-22	0.28	-3	i	555	245
O=[N+]([O-])c1ccc(Nc2nc(-c3ccccc3)c3cc(Cl)ccc3n2)cc1	/	/	/	/	/	i	/	/
CCC(CC)C(=O)Nc1c2c(nn1-c1ccccc1C)CSC2	/	/	/	/	/	i	/	/
O=S(=O)(c1ccc2c(c1)OCCO2)N1CCN(c2cccc(Cl)c2)CC1	-0.16	69	12	-0.52	7	i	/	/
Cc1nc(SCC(=O)NCc2ccco2)c2c3c(sc2n1)CCCC3	0.0085	84	7	0.043	-1	i	/	/
N#CCSc1nc2ccccc2c(=O)n1CCC(=O)NCCc1ccccc1	-0.66	82	10	0.49	/	i	/	/
Cc1cc(C(=O)N(C)Cc2ccc(Br)cc2)no1	-7.8*	143	17	-0.014	5	i	647	241
Cc1noc(C)c1COC(=O)c1cccnc1SCC(=O)Nc1ccc2c(c1)OCO2	-6.2*	73	11	-1.6	7	i	132*	242
CN(C)c1nc2ccc(OCCN3CCCCC3)cc2s1	-3*	87	0	-0.28	-3	i	408*	216
Cn1cnnc1SCc1ccc(C#N)cc1	-0.016	98	13	0.8	3	i	/	/
O=C(CN(Cc1ccco1)C(=O)CNS(=O)(=O)c1ccccc1)NCc1ccccc1	/	90	5	/	2	i	/	/
